Reference: ChEMBL document CHEMBL4041529, “Structure-Guided Design of EED Binders Allosterically Inhibiting the Epigenetic Polycomb Repressive Complex 2 (PRC2) Methyltransferase” (J Med Chem, 2017)

Tests used:
Polycomb protein EED [1] = target: T1, Polycomb protein EED (Homo sapiens, UniProt O75530); assay: Inhibition of human PRC2-EED (76 to 441 residues) expressed in Escherichia coli BL21 (DE3) using histone H3[21 to 44, K27MeO] as substrate and SAM as co-factor measured after 2 hrs by LC-MS/MS method
T1 sequence (O75530 whole entry, the tested form may be a part): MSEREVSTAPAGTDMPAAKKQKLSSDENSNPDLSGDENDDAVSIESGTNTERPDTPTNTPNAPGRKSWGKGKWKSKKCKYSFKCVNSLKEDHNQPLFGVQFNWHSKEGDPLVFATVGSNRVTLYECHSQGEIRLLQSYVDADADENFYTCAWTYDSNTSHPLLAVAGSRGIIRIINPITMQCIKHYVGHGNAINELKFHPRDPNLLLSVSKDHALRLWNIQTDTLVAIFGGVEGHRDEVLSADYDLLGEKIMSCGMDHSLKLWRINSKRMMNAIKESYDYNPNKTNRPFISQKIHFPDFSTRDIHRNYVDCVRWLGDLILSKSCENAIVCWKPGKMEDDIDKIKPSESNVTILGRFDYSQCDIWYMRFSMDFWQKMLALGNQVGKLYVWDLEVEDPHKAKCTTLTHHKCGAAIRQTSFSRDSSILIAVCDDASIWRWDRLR

Polycomb protein EED [2] = target: T1, Polycomb protein EED; assay: Inhibition of EED in human G401 cells assessed as reduction in H3K27 methylation measured after 48 hrs by ELISA method; assay type: cell-based
Outline: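 G-401 rhabdoid cells at 37 °C, 5% CO2 were seeded, grown 24 h, then given serial dilutions for 48 h against a matched DMSO control. Cells were PBS-washed, lysed in 0.4 N HCl for 30 min at 4 °C and neutralized. Lysate was coated overnight at 4 °C, blocked with TBST/5% BSA, then probed with antibody and ECL. H3K27Me3 was normalized to H3, and IC50 came from a dose-response fit.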

Pfeiffer = assay: Antiproliferative activity against human Pfeiffer cells harboring EZH2 mutant measured after 6 days by CellTiter-Glo assay; assay type: functional, cell-based; conditions: for EC50: 144 h
Outline: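 Exponentially growing Pfeiffer B-lymphocyte cells were exposed to compound for 6 days. Growth was read by CellTiter-Glo luminescence. Percent inhibition was taken versus a DMSO control, and IC50 was obtained by curve fitting.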

[3] = Dissociation constant, pKa of the compound by electrophoresis/potentiometric method; assay type: physicochemical
Polycomb protein EED [4] = target: T1, Polycomb protein EED; assay: Binding affinity to human methionine-13Cepsilon-methyl labeled PRC2-EED (76 to 441 residues) expressed in Escherichia coli BL21 (DE3) by 2D NMR method
Outline: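 2D [13C,1H]-HSQC at 600 MHz, 296 K, on 40 μM selectively methionine-13Cε-methyl-labeled EED76–441 in 25 mM d-Tris pH 8, 150 mM NaCl, 2 mM d-DTT, 10% D2O. The protein was titrated with increasing ligand, and KD was derived from the chemical shift perturbations.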

| Structure (SMILES) | IC50 (Polycomb protein EED [1]) | IC50 (Polycomb protein EED [2]) | pKa [3] | also measured |
| --- | --- | --- | --- | --- |
| COc1cc(CC2CCCNC2)ccc1F (centres undefined) | 119 µM |  |  |  |
| COc1cccc(CC2CCCNC2)c1 (centres undefined) | 95 µM |  | 9.9 | Kd (Polycomb protein EED [4]): 32 µM |
| COc1cccc(CC2CCCN(C(=N)N)C2)c1 (centres undefined) | 43 µM |  | > 11 |  |
| c1cc(CC2CCCNC2)c2occc2c1 (centres undefined) | 95 µM |  |  |  |
| c1ccc(CC2CCCNC2)cc1 (centres undefined) | > 500 µM |  |  |  |
| COc1ccc(CC2CCCNC2)cc1 (centres undefined) | > 500 µM |  |  |  |
| NC(=O)N1CCCC(Cc2cccc3ccoc23)C1 (centres undefined) | 174 µM |  |  |  |
| c1cc(CC2CCCNC2)c2ccoc2c1 (centres undefined) | 40 µM |  | 9.8 |  |

Molecules with a lower IC50 (Polycomb protein EED [1]), results first:

| IC50 (Polycomb protein EED [1]) | IC50 (Polycomb protein EED [2]) | pKa [3] | Structure (SMILES) | also measured |
| --- | --- | --- | --- | --- |
| 35 µM |  |  | c1cc(CC2CCCNC2)c2c(c1)OCO2 (centres undefined) |  |
| 7.9 µM |  |  | CC(C)c1nc(N)n2c1CCC(Cc1ccccc1F)C2 (centres undefined) |  |
| 3.9 µM | 1.6 µM | > 11 | N=C(N)N1CCCC(Cc2cccc3c2OCO3)C1 (centres undefined) |  |
| 2.8 µM | 2.5 µM |  | N=C(N)N1CCCC(Cc2cccc3ccoc23)C1 (centres undefined) |  |
| 2.7 µM | 12.4 µM |  | Nc1ncc2n1CC(Cc1cccc3occc13)CC2 (centres undefined) |  |
| 2.1 µM | 2.5 µM | > 11 | N=C(N)N1CCCC(Cc2cccc3occc23)C1 (centres undefined) |  |
| 1.3 µM | 2.9 µM |  | COc1ccc(F)c(CC2CCc3c(C(C)C)nc(N)n3C2)c1 (centres undefined) | EC50 (Pfeiffer): 4.4 µM |
| 1.3 µM | 1 µM | 9.2 | Nc1ncc2n1CC(Cc1cccc3c1OCO3)CC2 (centres undefined) |  |
| 0.43 µM | 2 µM |  | CC(C)c1nc(N)n2c1CCC(Cc1cccc3c1OCO3)C2 (centres undefined) | Activity (Pfeiffer): Dose-dependent effect; EC50 (Pfeiffer): 3.4 µM |
